Assay results: ChEMBL document CHEMBL3351297, “In Vitro Antibacterial Activity of Prenylated Guanidine Alkaloids from Pterogyne nitens and Synthetic Analogues” (2014)
Converted amounts (≈) assume the structure as drawn.

Key:
[1] = tested on: Staphylococcus aureus; assay: Antimicrobial activity against multi-drug-resistant Staphylococcus aureus SA-1199B expressing NorA efflux pump assessed as absence of growth after 18 hrs by MTT assay; format: functional
Summary of the method: (§1)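 Strains were pre-grown on nutrient agar for 24 h at 37 °C. Inoculum was 1 × 10^6 cfu/mL in normal saline, set against a 0.5 McFarland standard. Compounds were dissolved in DMSO and serially diluted in cation-adjusted Mueller-Hinton broth (20 mg/L Ca2+, 10 mg/L Mg2+) over 512 to 0.5 mg/L. Plates ran 18 h at 37 °C. MTT was added for 20 min; blue meant growth. MIC is the lowest concentration without growth.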

[2] = tested on: Staphylococcus aureus; assay: Antimicrobial activity against methicillin-resistant Staphylococcus aureus XU212 assessed as absence of growth after 18 hrs by MTT assay; format: functional; settings: XU212, 18 h; summary of the method: as §1
[3] = tested on: Staphylococcus aureus; assay: Antimicrobial activity against Staphylococcus aureus ATCC25943 assessed as absence of growth after 18 hrs by MTT assay; format: functional; settings: ATCC25943, 18 h; summary of the method: as §1
[4] = tested on: Staphylococcus aureus; assay: Antimicrobial activity against methicillin-resistant Staphylococcus aureus EMRSA-15 assessed as absence of growth after 18 hrs by MTT assay; format: functional; settings: EMRSA-15, 18 h; summary of the method: as §1
[5] = tested on: Staphylococcus aureus; assay: Antimicrobial activity against methicillin-resistant Staphylococcus aureus EMRSA-16 assessed as absence of growth after 18 hrs by MTT assay; format: functional; settings: EMRSA-16, 18 h; summary of the method: as §1
[6] = tested on: Staphylococcus aureus; assay: Antimicrobial activity against macrolide-resistant Staphylococcus aureus RN4220 assessed as absence of growth after 18 hrs by MTT assay; settings: RN4220, 18 h
[7] = tested on: Staphylococcus aureus; assay: Bactericidal activity against multi-drug-resistant Staphylococcus aureus SA-1199B expressing NorA efflux pump incubated for 24 hrs followed by transfer to Petri dishes and measured after 24 hrs; settings: read-out: MBC99.9

Row | SMILES | MIC [1] [µg/mL] | MIC [2] [µg/mL] | MIC [3] [µg/mL] | MIC [4] [µg/mL] | MIC [5] [µg/mL] | MIC [6] [µg/mL] | MBC [7] [µg/mL]
1 | CC(C)=CCC/C(C)=C/CNC(=N)NC/C=C(\C)CCC=C(C)C [NITENSIDINE A] | 32 (≈ 96.5 µM) | 8 (≈ 24.1 µM) | 16 (≈ 48.3 µM) | 16 (≈ 48.3 µM) | 8 (≈ 24.1 µM) | 16 (≈ 48.3 µM) | –
2 | CC(C)=CCC/C(C)=C/C=N/C(N)N | 32 (≈ 164 µM) | 8 (≈ 41 µM) | 16 (≈ 81.9 µM) | 16 (≈ 81.9 µM) | 8 (≈ 41 µM) | 16 (≈ 81.9 µM) | –
3 | CC(C)=CCC/C(C)=C/CNC(=O)NC/C=C(\C)CCC=C(C)C | > 512 | > 512 | > 512 | > 512 | > 512 | > 512 | –
4 | CC(C)=C/C=C/C1(C)CCN=C(N)N1 (configuration not stated) [NITENSIDINE E] | 32 (≈ 166 µM) | 8 (≈ 41.4 µM) | 16 (≈ 82.8 µM) | 32 (≈ 166 µM) | 8 (≈ 41.4 µM) | 16 (≈ 82.8 µM) | –
5 | CC(C)=CCN=C(N)N [GALEGINE] | 4 (≈ 31.4 µM) | 4 (≈ 31.4 µM) | 4 (≈ 31.4 µM) | 4 (≈ 31.4 µM) | 4 (≈ 31.4 µM) | 4 (≈ 31.4 µM) | 4 (≈ 31.4 µM)
6 | CCn1cc(C(=O)O)c(=O)c2cc(F)c(N3CCNCC3)cc21 [NORFLOXACIN] | 32 (≈ 100 µM) | 8 (≈ 25.1 µM) | 0.5 (≈ 1.57 µM) | 0.5 (≈ 1.57 µM) | 128 (≈ 401 µM) | 0.5 (≈ 1.57 µM) | –
7 | CC(C)=CCN=C(NCC=C(C)C)NCC=C(C)C | > 512 | > 512 | > 512 | > 512 | > 512 | > 512 | –
8 | CC(C)=CCC/C(C)=C/CN(C)C(=N)N(C)C/C=C(\C)CCC=C(C)C [NITENSIDINE C] | 32 (≈ 89 µM) | 8 (≈ 22.2 µM) | 16 (≈ 44.5 µM) | 32 (≈ 89 µM) | 8 (≈ 22.2 µM) | 16 (≈ 44.5 µM) | –
9 | CC(C)=CCNC(=N)NCC=C(C)C [PTEROGYNIDINE] | 4 (≈ 20.5 µM) | 4 (≈ 20.5 µM) | 4 (≈ 20.5 µM) | 4 (≈ 20.5 µM) | 4 (≈ 20.5 µM) | 4 (≈ 20.5 µM) | 4 (≈ 20.5 µM)
10 | CC(C)=CCC/C(C)=C/CNC(=S)NC/C=C(\C)CCC=C(C)C | 128 (≈ 367 µM) | 128 (≈ 367 µM) | 128 (≈ 367 µM) | > 512 | 32 (≈ 91.8 µM) | 128 (≈ 367 µM) | –
